The source made the active and inactive calls.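 Rule for the calls, unless noted: active = potentiation averaged over duplicate wells exceeding buffer-only control mean by more than 3 SD; inactive = the rest.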

For 34 compounds, outcome, activation and potentiation results are on record in PubChem BioAssay.

Assay [1] in a line: thallium flux activation in parental CHO cells, counter-screen for KCNQ1 potentiator project (AID 493006;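 active = duplicate-averaged activation above buffer control mean plus 5 SD of those controls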). To be noted: parental CHO-K1 cells, FluxOR thallium flux, at 10 µM; stronger effect = higher value. Summed up:
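Assay system: Untransfected host CHO-K1 cells with FluxOR thallium dye | Probe or stimulus: Potassium/thallium depolarization pulse | Schedule: Overnight 37 °C plating, 90 min RT dye, 20 min compound | Detection: Kinetic thallium-flux fluorescence | Read-out: Max-minus-min fluorescence over baseline, percent of buffer-to-R-L3 span | Benchmarks: Low control buffer, high control R-L3 activator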
(The purpose of a counterscreen is to sort out artefacts and off-target activity.)

In assay [2] the target is Potassium voltage-gated channel subfamily KQT member 1 (Homo sapiens) (UniProt P51787). Nature of the assay: KCNQ1 potassium channel potentiators, confirmation, FluxOR thallium flux, CHO cells, duplicates (AID 493007).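 For outcome: cells depolarized by a potassium plus thallium sulfate stimulus after compound.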 As to conditions: KCNQ1 cell line, FluxOR thallium flux fluorescence, at 10 µM; stronger effect = higher value, % of reference activator effect, buffer zero. Summed up: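 Material: KCNQ1-expressing CHO cell line; Incubation: FluxOR dye loading 90 min, compound exposure 20 min, room temperature; Detection: FluxOR Tl+ flux fluorescence, 10 s baseline plus 110 s recording; Read-out: percent activation between buffer and R-L3 responses; Control set: buffer-only wells as 0% and R-L3 activator as 100%; Replication: duplicate wells per compound.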
Sequence of Potassium voltage-gated channel subfamily KQT member 1 (Homo sapiens) (P51787 whole entry, looked up): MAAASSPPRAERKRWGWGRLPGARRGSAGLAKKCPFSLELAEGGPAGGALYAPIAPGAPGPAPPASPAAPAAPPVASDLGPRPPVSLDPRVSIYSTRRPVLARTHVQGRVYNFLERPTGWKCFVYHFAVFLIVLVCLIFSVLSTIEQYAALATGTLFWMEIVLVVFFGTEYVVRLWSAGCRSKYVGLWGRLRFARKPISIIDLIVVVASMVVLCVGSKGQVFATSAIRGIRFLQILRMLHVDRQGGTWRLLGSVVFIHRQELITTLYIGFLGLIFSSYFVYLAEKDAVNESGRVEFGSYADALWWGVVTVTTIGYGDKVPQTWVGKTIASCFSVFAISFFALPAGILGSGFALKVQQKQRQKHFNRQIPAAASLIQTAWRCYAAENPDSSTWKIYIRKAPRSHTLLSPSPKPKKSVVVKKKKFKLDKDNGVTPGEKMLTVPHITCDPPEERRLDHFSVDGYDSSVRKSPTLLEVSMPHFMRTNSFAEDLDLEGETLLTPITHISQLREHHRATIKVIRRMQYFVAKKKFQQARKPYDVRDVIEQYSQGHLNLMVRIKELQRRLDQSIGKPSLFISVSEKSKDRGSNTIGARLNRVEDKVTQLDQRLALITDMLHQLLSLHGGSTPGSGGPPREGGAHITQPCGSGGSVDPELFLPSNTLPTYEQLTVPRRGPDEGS

For assay [3], the target named is Potassium voltage-gated channel subfamily KQT member 2 (Rattus norvegicus) (UniProt O88943). Briefly: rat KCNQ2 channel potentiation, selectivity assay for KCNQ1 potentiator project, KCNQ2-CHO-K1 cells (AID 493009;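 active = mean duplicate potentiation above the buffer control mean plus 5 SD of buffer wells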;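 note: assay conditions were tuned for KCNQ1 rather than KCNQ2 modulators; signal is max minus min fluorescence divided by baseline after thallium stimulus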). To be noted: FluxOR thallium flux fluorescence, at 10 µM; stronger effect = higher value, scaled: buffer 0, activator control 100.
Sequence of Potassium voltage-gated channel subfamily KQT member 2 (Rattus norvegicus) (O88943 whole entry, looked up): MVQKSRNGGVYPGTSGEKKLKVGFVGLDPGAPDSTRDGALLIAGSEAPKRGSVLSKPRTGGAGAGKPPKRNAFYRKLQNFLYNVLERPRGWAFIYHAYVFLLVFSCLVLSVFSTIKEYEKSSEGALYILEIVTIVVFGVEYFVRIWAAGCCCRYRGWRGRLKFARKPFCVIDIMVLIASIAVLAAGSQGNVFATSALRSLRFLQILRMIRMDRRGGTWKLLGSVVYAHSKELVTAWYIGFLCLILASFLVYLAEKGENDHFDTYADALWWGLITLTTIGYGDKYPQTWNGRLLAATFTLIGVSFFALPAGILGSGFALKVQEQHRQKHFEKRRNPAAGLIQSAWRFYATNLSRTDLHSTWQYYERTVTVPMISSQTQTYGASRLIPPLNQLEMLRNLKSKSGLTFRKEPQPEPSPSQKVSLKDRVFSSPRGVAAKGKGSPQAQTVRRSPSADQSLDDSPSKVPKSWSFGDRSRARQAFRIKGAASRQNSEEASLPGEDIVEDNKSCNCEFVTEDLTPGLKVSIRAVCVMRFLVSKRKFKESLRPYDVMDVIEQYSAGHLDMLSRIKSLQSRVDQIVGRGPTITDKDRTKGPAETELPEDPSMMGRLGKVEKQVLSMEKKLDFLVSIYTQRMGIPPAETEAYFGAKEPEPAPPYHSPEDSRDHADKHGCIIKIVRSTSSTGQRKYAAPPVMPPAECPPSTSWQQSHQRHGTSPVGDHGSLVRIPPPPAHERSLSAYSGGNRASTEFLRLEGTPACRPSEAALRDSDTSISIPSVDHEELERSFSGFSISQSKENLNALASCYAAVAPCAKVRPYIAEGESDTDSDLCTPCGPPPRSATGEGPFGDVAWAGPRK
The target of assay [4] is Potassium voltage-gated channel subfamily KQT member 1 (Homo sapiens) (UniProt P51787). Nature of the assay: KCNQ1 channel current potentiators, confirmation, orthogonal assay for KCNQ1 potentiator project, IonWorks patch clamp, KCNQ1-CHO cells (AID 493184;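 active = current rise at least 3 SD above the untreated control mean in each of two repeat wells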). To be noted: automated patch clamp current, at 10 µM; stronger effect = higher value. Summed up: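 assay system = KCNQ1-expressing CHO cells | medium = external bath solution at pH 7.4 | probe or stimulus = 2,000 ms depolarization, -90 to +40 mV | compound dosing = 10 µM final, single point | measured by = automated voltage clamp, amphotericin B perforated patch | measure = percent current increase versus pre-compound level | replication = duplicates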

The target in assay [5] is Potassium voltage-gated channel subfamily E member 1 (Homo sapiens) + Potassium voltage-gated channel subfamily KQT member 1 (Homo sapiens) (UniProt P15382+P51787). Nature of the assay: KCNQ1/KCNE1 complex potentiators, confirmation, selectivity assay for KCNQ1 potentiator project, thallium flux, CHO-K1 KCNQ1/E1 cells (AID 493186;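 active = mean duplicate activation above the buffer control mean plus 5 SD of those controls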). As to conditions: FluxOR thallium flux, at 10 µM; stronger effect = higher value. Summed up: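 Test system – CHO-K1 cells with KCNQ1/E1 · Measured by – FluxOR Tl+ flux fluorescence, kinetic read · Controls – buffer low control, R-L3 high control · Times – dye 90 min, compound 20 min, room temperature · Replication – duplicate wells per compound · Doses – one test concentration · Evaluation – fluorescence rise relative to baseline, as percent of R-L3 response above buffer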
Sequence of Potassium voltage-gated channel subfamily E member 1 (Homo sapiens) + Potassium voltage-gated channel subfamily KQT member 1 (Homo sapiens) (P51787 whole entry, looked up): as the sequence (P51787 whole entry, looked up) above

`Cc1ccc(-c2cc(C(=O)NCc3ccccn3)c3ccccc3n2)cc1C`: the outcome in assay [1], in assay [2], in assay [3] and in assay [4] was inactive.
Turning to `O=C(CSc1nc2ccccc2[nH]1)N/N=C/c1ccncc1`, the result in assay [1], in assay [2], in assay [3] and in assay [4] was inactive.
For the compound `CCOC(=O)c1cccc(NC(=O)CCc2ccccc2)c1`, the result in assay [1], in assay [2], in assay [3] and in assay [4] was inactive.
On to `O=C(O)CSc1cc(NS(=O)(=O)c2ccc(Br)cc2)c2ccccc2c1O`, for which the outcome in assay [1], in assay [2], in assay [3] and in assay [4] was inactive.
On to `CN(CCCNC(=O)CSc1cc(=O)n(C)c2ccc(Cl)cc12)Cc1ccccc1`, for which the result in assay [1], in assay [2], in assay [3] and in assay [4] was inactive.
As to `Cc1ccccc1C(=O)c1c[nH]c(C(=O)N2CCN(c3ccccc3F)CC2)c1`, the outcome in assay [1], in assay [2], in assay [3] and in assay [4] was inactive.
For the compound `O=C(Nc1cccc(S(=O)(=O)NC2=NCCC2)c1)c1c(F)cccc1Cl`, the outcome in assay [1], in assay [2], in assay [3] and in assay [4] was inactive.
Turning to `CCNc1nc(NCC)n2c(SCC(=O)Nc3ccc(F)cc3)nnc2n1`, the outcome in assay [1], in assay [2], in assay [3] and in assay [4] was inactive.
Consider `CCc1ccc(-c2c(C)sc(NC(C)=O)c2C(N)=O)cc1`, for which the outcome in assay [1], in assay [2], in assay [3] and in assay [4] was inactive.
Turning to `COc1ccc(C(=O)O/N=C(\N)c2ccccc2Cl)cc1OC`, the result in assay [1], in assay [2], in assay [3] and in assay [4] was inactive.
With `CCOc1ccc(NC(=O)Cn2sc3nc(C)cc(C)c3c2=O)cc1`, in assay [1], the activation was 142% (active). Moreover, the result in assay [2], in assay [3] and in assay [4] was inactive.
For the compound `Cc1ccc(N(C(=O)c2ccco2)C(C(=O)NC2CCCC2)c2cccnc2)cc1C` (configuration not stated), the outcome in assay [1], in assay [2], in assay [3] and in assay [4] was inactive.
For `Cc1nn(-c2ccccc2)c(Cl)c1/C=N\NC(=O)c1cncc(Br)c1`, the result in assay [1], in assay [2], in assay [3] and in assay [4] was inactive.
In the case of `CC1CCN(c2ncnc3ccccc23)CC1`, the result in assay [1], in assay [2], in assay [3] and in assay [4] was inactive.
As to `CSc1nnc(-c2ccccc2)o1`, the outcome in assay [1], in assay [2], in assay [3] and in assay [4] was inactive.
As for `COc1ccc(CN2C(=O)C(C)S/C2=N/N=C/c2ccco2)cc1` (configuration not stated), the outcome in assay [1], in assay [2], in assay [3] and in assay [4] was inactive.
In the case of `O=C(ONC1=NCCCCC1)c1ccc(Cl)cc1`, the result in assay [1], in assay [2], in assay [3] and in assay [4] was inactive.
With `O=C(CSc1ncnc2c1cnn2-c1ccc(F)cc1)NC1CCCC1`, the result in assay [1], in assay [2], in assay [3] and in assay [4] was inactive.
As to `CN(C)CCNC(=O)c1ccc2c(=O)n(Cc3ccc(Cl)cc3)c(=S)[nH]c2c1`, the result in assay [1] and in assay [4] was inactive. Further, the potentiation in assay [2] was 25% (active); in assay [3], 149% (active).
As for `O=C1CCC(C(=O)N2CCSCC2)CN1Cc1cccc(C(F)(F)F)c1` (configuration not stated), the outcome in assay [1], in assay [2], in assay [3] and in assay [4] was inactive.
As to `Cc1ccc(C(=O)CC(=O)c2cc(Cl)ccc2O)cc1`, the activation in assay [1] was 150% (active). In addition, the results for the potentiation in assay [2] and in assay [3] were 42.5% (active) and 152% (active), respectively. Besides, the outcome in assay [4] was inactive.
For `COC(=O)C1CCCN1C(=O)COc1ccc(Br)cc1Cl` (configuration not stated), the activation in assay [1] was 206% (active). Moreover, the figures for the potentiation in assay [2] and in assay [3] were 48.5% (active) and 198% (active), respectively. Besides, in assay [4], the outcome was inactive.
For the compound `Cc1ccc(-n2c(=S)[nH]c3sc4c(c3c2=O)CCC4)cc1`, the activation in assay [1] was 158% (active). For the same compound, the figures for the potentiation in assay [2] and in assay [3] were 42.5% (active) and 176% (active), respectively. The outcome in assay [4] was inactive.
For `Cc1cc(Cl)ccc1OCC(=O)NNC(=O)C1CCCO1` (configuration not stated), the outcome in assay [1], in assay [2], in assay [3] and in assay [4] was inactive.
Consider `COc1ccc(Cl)cc1NC(=O)CNc1ccc(F)cc1C`, for which the outcome in assay [1], in assay [2], in assay [3] and in assay [4] was inactive.
Turning to `O=C(c1ccc(Cl)cc1)c1c[nH]c(C(=O)C(Cl)(Cl)Cl)c1`, the outcome in assay [1], in assay [2], in assay [3] and in assay [4] was inactive.
For the compound `Nc1c(Cl)cc(C2=NCCn3nc4cc(C(F)(F)F)ccc4c32)cc1Cl`, the outcome in assay [1], in assay [2], in assay [3] and in assay [4] was inactive.
With `COc1ccc(NC(=O)Cc2nnc(SCC(=O)c3ccc(F)cc3)n2C)cc1`, the outcome in assay [1], in assay [2], in assay [3] and in assay [4] was inactive.
As to `Cc1ccc(NC(=S)NC(=O)c2cncc(Br)c2)cc1Cl`, in assay [1], the activation was 323% (active). The potentiation in assay [2] is 246% (active); in assay [3], 449% (active). For the same compound, the outcome in assay [4] was inactive.
As to `O=C(NC(=S)N(CCCCO)C1CCCCC1)c1sc2ccccc2c1Cl`, the activation in assay [1] was 368% (active). For the same compound, the values for the potentiation in assay [2] and in assay [3] were 192% (active) and 392% (active), respectively. For the same compound, the result in assay [4] was inactive.
As for `Cc1nn(CC2CC2)c(=O)n1-c1ccc(F)cc1`, the outcome in assay [1], in assay [2], in assay [3] and in assay [4] was inactive.
As for `CCSC(=S)c1c(C)[nH]n(-c2ccccc2)c1=O`, the activation in assay [1] was 164% (active). For the same compound, the values for the potentiation in assay [2] and in assay [3] were 30% (active) and 184% (active), respectively. The result in assay [4] was inactive.
As to `CN(C)c1ccnc(N(Cc2ccccc2)Cc2ccccc2)c1C#N`, the outcome in assay [1], in assay [2], in assay [3], in assay [4] and in assay [5] was inactive.
Consider `CC(=O)N(C)c1ccc(NC(=O)Cc2cccc3ccccc23)cc1`, for which the outcome in assay [1], in assay [2], in assay [3] and in assay [4] was inactive.
